test: Displacement of [3H]RX821002 from alpha2 adrenoceptor in human prefrontal cortex neural membrane; format: tissue-based
In short: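 Postmortem human PFC P2 membranes (homogenized in 5 mM Tris–HCl pH 7.4, 1 mM MgCl2, 0.25 M sucrose; stored at −70 °C) incubated in 50 mM Tris–HCl pH 7.5 with 1 nM [3H]RX821002 and competitor (10 concentrations) 30 min at 25 °C. Bound ligand separated by GF/C filtration and counted by scintillation. Non-specific binding with 10^-5 M adrenaline. Ki by one-site nonlinear regression, expressed as pKi.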

Going from COC1(C2=NCCN2)COc2ccccc2O1 (stereo unspecified) to N=C(N)Oc1ccc2c(c1)CCC2, the pKi falls from 9.04 to 5.27.

Compared with N=C(N)Oc1ccc2c(c1)CCCC2, N=C(N)Nc1ccc2c(c1)CCCC2 is higher in pKi: 5.35 for the first, 7.11 for the second.

Cc1ccc(OC(=N)N)cc1 and N=C(N)Oc1ccc(Sc2ccc(O)cc2)cc1 are within 0.2 log units of each other in pKi: 5.09 for the first, 4.94 for the second.

Compared with N=C(N)Oc1ccc(Cc2ccc(OC(=N)N)cc2)cc1, N=C(N)Oc1ccc(Cc2ccc(O)cc2)cc1 is lower in pKi: 5.4 for the first, 4.98 for the second.

First: N=C(N)Oc1ccc(Oc2ccc(O)cc2)cc1
Second: N=C(N)Oc1ccc(Oc2ccc(OC(=N)N)cc2)cc1
The pKi of the first is lower: 4.49 for the first, 4.72 for the second.

In the case of N=C(N)Oc1ccc(Sc2ccc(OC(=N)N)cc2)cc1, the pKi is reported as 5.1.
